In ChEMBL document CHEMBL1133340, “Design, synthesis, and structure-activity relationship studies of ATP analogues as DNA gyrase inhibitors” (2000):
≈ marks a conversion by molar mass, not a printed value. Blank lines part the entries; values can stand above or below the compound they belong to.

How the values were obtained:
[1] = biological target: T1, DNA gyrase (Escherichia coli) (UniProt P0AES6+P0AES4)
[2] = biological target: T1, DNA gyrase (Escherichia coli); experiment: Maximum non-effective concentration against in vitro Escherichia coli DNA gyrase supercoiling activity was determined by coupled spectrophotometric ATPase assay; type: protein-complex assay
Method in brief: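 E. coli DNA gyrase ATPase activity measured in a coupled spectrophotometric system with pyruvate kinase and lactate dehydrogenase, following NADH disappearance as ATP is consumed; supercoiling assay used for validation. Value reported as maximum non-effective concentration (MNEC), the highest inhibitor concentration showing no gyrase inhibition.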

Streptococcus pyogenes = experiment: Compound was tested in vitro for antibacterial activity against Streptococcus pyogenes beta15; type: functional
Method in brief: (§1)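 MIC by 2-fold agar dilution on Mueller-Hinton agar, inoculum 10⁴ CFU per spot.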

Enterococcus faecium = experiment: Compound was tested in vitro for antibacterial activity against Enterococcus faecium vanA E23-8; type: functional
Method in brief: as §1

Staphylococcus aureus [3] = experiment: Compound was tested in vitro for antibacterial activity against Staphylococcus aureus Smith; type: functional
Method in brief: as §1

Staphylococcus aureus [4] = experiment: Compound was tested in vitro for antibacterial activity against Staphylococcus aureus Smith QR-54; type: functional
Method in brief: as §1

Staphylococcus aureus [5] = experiment: Compound was tested in vitro for antibacterial activity against Staphylococcus aureus NovoR; type: functional
Method in brief: as §1

Staphylococcus aureus [6] = experiment: Compound was tested in vitro for antibacterial activity against Staphylococcus aureus Coum-R; type: functional
Method in brief: as §1

Staphylococcus aureus [7] = experiment: Compound was tested in vitro for antibacterial activity against Staphylococcus aureus H19982; type: functional
Method in brief: as §1

Staphylococcus aureus [8] = experiment: Compound was tested in vitro for antibacterial activity against Staphylococcus aureus ATCC 25923; type: functional
Method in brief: as §1

[9] = test system: Staphylococcus epidermidis; experiment: Compound was tested in vitro for antibacterial activity against Staphylococcus epidermidis ATCC 14990; type: functional
Method in brief: as §1

SMILES: Cc1nn2c(N)nc(Oc3ccc4c(O)cc(=O)oc4c3)nc2c1C#N
- MNEC [1]: 8 µg/mL

SMILES: Cc1ccc(Oc2nc(N)c3c(C)nn(-c4cc(Cl)cc(Cl)c4)c3n2)cn1
- MNEC [2]: 125 µg/mL

SMILES: CCCCNC(=O)Nc1c(O)oc2cc(Oc3nc(N)c4c(CC)nn(-c5cc(Cl)cc(Cl)c5)c4n3)ccc2c1=O
- MNEC [1]: 0.5 µg/mL
- MIC (Streptococcus pyogenes): 2 µg/mL (≈ 3.34 µM)
- MIC (Enterococcus faecium): 16 µg/mL (≈ 26.7 µM)
- MIC (Staphylococcus aureus [3]): 8 µg/mL (≈ 13.4 µM)
- MIC (Staphylococcus aureus [4]): 2 µg/mL (≈ 3.34 µM)
- MIC (Staphylococcus aureus [5]): 8 µg/mL (≈ 13.4 µM)
- MIC (Staphylococcus aureus [6]): 8 µg/mL (≈ 13.4 µM)
- MIC (Staphylococcus aureus [7]): 4 µg/mL (≈ 6.68 µM)
- MIC (Staphylococcus aureus [8]): 4 µg/mL (≈ 6.68 µM)
- MIC [9]: 4 µg/mL (≈ 6.68 µM)

SMILES: COc1ccc(-c2cnn3c(N)nc(Oc4ccc5c(O)cc(=O)oc5c4)nc23)cc1OC
- MNEC [1]: 0.1 µg/mL

SMILES: CCc1nn(-c2cc(Cl)cc(Cl)c2)c2nc(Oc3ccc4c(O)cc(=O)oc4c3)nc(NC3CC3)c12
- MNEC [1]: 4 µg/mL

SMILES: Nc1nc(Oc2ccc3c(O)cc(=O)oc3c2)nc2c1cnn2-c1cc(Cl)cc(Cl)c1
- MNEC [1]: 0.5 µg/mL

SMILES: CCc1nn(-c2cc(Cl)cc(Cl)c2)c2nc(Oc3ccc4c(N(C)C)cc(=O)oc4c3)nc(N)c12
- MNEC [2]: 125 µg/mL

SMILES: CCc1nn(-c2cc(Cl)cc(Cl)c2)c2nc(Oc3ccc4c(O)c(NC(C)=O)c(=O)oc4c3)nc(N)c12
- MNEC [1]: 0.5 µg/mL
- MIC (Streptococcus pyogenes): 1 µg/mL (≈ 1.85 µM)
- MIC (Enterococcus faecium): > 32 µg/mL
- MIC (Staphylococcus aureus [3]): 8 µg/mL (≈ 14.8 µM)
- MIC (Staphylococcus aureus [4]): 8 µg/mL (≈ 14.8 µM)
- MIC (Staphylococcus aureus [5]): 16 µg/mL (≈ 29.6 µM)
- MIC (Staphylococcus aureus [6]): 16 µg/mL (≈ 29.6 µM)
- MIC (Staphylococcus aureus [7]): 4 µg/mL (≈ 7.39 µM)
- MIC (Staphylococcus aureus [8]): 16 µg/mL (≈ 29.6 µM)
- MIC [9]: 4 µg/mL (≈ 7.39 µM)

SMILES: Cc1ccc(Oc2nc(N)n3ncc(-c4ccc(Cl)c(Cl)c4)c3n2)cn1
- MNEC [2]: < 16 µg/mL
- MNEC [1]: > 63 µg/mL

SMILES: CCOC(=O)c1cccc(Oc2nc(N)c3cnn(-c4cc(Cl)cc(Cl)c4)c3n2)c1
- MNEC [2]: 125 µg/mL

SMILES: CO[C@@H]1[C@@H](OC(N)=O)[C@@H](O)[C@H](Oc2ccc3c(O)c(NC(=O)c4ccc(O)c(CC=C(C)C)c4)c(=O)oc3c2C)OC1(C)C [NOVOBIOCIN]
- MIC (Streptococcus pyogenes): 2 µg/mL (≈ 3.26 µM)
- MIC (Enterococcus faecium): 8 µg/mL (≈ 13.1 µM)
- MIC (Staphylococcus aureus [3]): 0.25 µg/mL (≈ 0.408 µM)
- MIC (Staphylococcus aureus [4]): 8 µg/mL (≈ 13.1 µM)
- MIC (Staphylococcus aureus [5]): 8 µg/mL (≈ 13.1 µM)
- MIC (Staphylococcus aureus [6]): 16 µg/mL (≈ 26.1 µM)
- MIC (Staphylococcus aureus [7]): 0.25 µg/mL (≈ 0.408 µM)
- MIC (Staphylococcus aureus [8]): 0.25 µg/mL (≈ 0.408 µM)
- MIC [9]: 0.12 µg/mL (≈ 0.196 µM)

SMILES: Cc1ccc(Oc2nc(N)c3cnn(-c4cc(Cl)cc(Cl)c4)c3n2)cn1
- MNEC [1]: > 125 µg/mL

SMILES: CCOC(=O)c1cccc(Oc2nc(N)c3c(C)nn(-c4cc(Cl)cc(Cl)c4)c3n2)c1
- MNEC [2]: 63 µg/mL

SMILES: CCc1nn(-c2cc(Cl)cc(Cl)c2)c2nc(Oc3ccc4c(O)cc(=O)oc4c3)nc(N)c12
- MNEC [1]: 0.06 µg/mL

SMILES: CCOC(=O)c1c(O)oc2cc(Oc3nc(N)c4c(CC)nn(-c5cc(Cl)cc(Cl)c5)c4n3)ccc2c1=O
- MNEC [1]: 2 µg/mL

SMILES: Cc1nn(-c2cc(Cl)cc(Cl)c2)c2nc(Oc3ccc4c(O)cc(=O)oc4c3)nc(N)c12
- MNEC [1]: 0.25 µg/mL

SMILES: CCc1nn(-c2cc(Cl)cc(Cl)c2)c2nc(Oc3ccc4c(C)cc(=O)oc4c3)nc(N)c12
- MNEC [2]: > 125 µg/mL

SMILES: CCOC(=O)c1cccc(Oc2nc(N)c3c(CC)nn(-c4cc(Cl)cc(Cl)c4)c3n2)c1
- MNEC [2]: 125 µg/mL

SMILES: CCc1nn(-c2cc(Cl)cc(Cl)c2)c2nc(Oc3ccc4c(O)c(C(C)=O)c(=O)oc4c3)nc(N)c12
- MNEC [1]: 2 µg/mL

SMILES: CCc1nn(-c2cc(Cl)cc(Cl)c2)c2nc(Oc3ccc(C)nc3)nc(N)c12
- MNEC [2]: < 16 µg/mL
- MNEC [1]: > 16 µg/mL

Next, values leading:

- MNEC [1]: 1 µg/mL
SMILES: CCc1nn(-c2cccc(F)c2)c2nc(Oc3ccc4c(O)cc(=O)oc4c3)nc(N)c12

- MNEC [1]: 1 µg/mL
SMILES: Cc1nn(-c2cc(Cl)cc(Cl)c2)c2nc(Sc3cccc(C(=O)O)c3)nc(N)c12

- MNEC [1]: 0.25 µg/mL
- MIC (Enterococcus faecium): > 32 µg/mL
- MIC (Staphylococcus aureus [3]): 16 µg/mL (≈ 34.8 µM)
- MIC (Staphylococcus aureus [4]): 2 µg/mL (≈ 4.34 µM)
- MIC (Staphylococcus aureus [5]): 32 µg/mL (≈ 69.5 µM)
- MIC (Staphylococcus aureus [6]): 32 µg/mL (≈ 69.5 µM)
- MIC (Staphylococcus aureus [7]): 4 µg/mL (≈ 8.69 µM)
- MIC (Staphylococcus aureus [8]): 16 µg/mL (≈ 34.8 µM)
- MIC [9]: 0.5 µg/mL (≈ 1.09 µM)
SMILES: CCc1nn(-c2cc(Cl)cc(Cl)c2)c2nc(Sc3cccc(C(=O)O)c3)nc(N)c12

- MNEC [1]: 8 µg/mL
SMILES: CCc1nn(-c2cccc(F)c2)c2nc(Sc3cccc(C(=O)O)c3)nc(N)c12

- MNEC [1]: 1 µg/mL
SMILES: Nc1nc(Sc2cccc(C(=O)O)c2)nc2c1cnn2-c1cc(Cl)cc(Cl)c1

- MNEC [1]: 8 µg/mL
SMILES: CCNc1nc(Sc2cccc(C(=O)O)c2)nc2c1c(CC)nn2-c1cc(Cl)cc(Cl)c1

- MNEC [1]: 1 µg/mL
- MIC (Streptococcus pyogenes): 0.5 µg/mL (≈ 1.16 µM)
- MIC (Enterococcus faecium): 32 µg/mL (≈ 74 µM)
- MIC (Staphylococcus aureus [3]): > 32 µg/mL
- MIC (Staphylococcus aureus [4]): > 32 µg/mL
- MIC (Staphylococcus aureus [5]): > 32 µg/mL
- MIC (Staphylococcus aureus [6]): > 32 µg/mL
- MIC (Staphylococcus aureus [7]): > 32 µg/mL
- MIC (Staphylococcus aureus [8]): > 32 µg/mL
- MIC [9]: 4 µg/mL (≈ 9.25 µM)
SMILES: Nc1nc(Sc2cccc(C(=O)O)c2)nc2c(-c3ccc(Cl)c(Cl)c3)cnn12

- MNEC [1]: 8 µg/mL
SMILES: CCc1nn(-c2cc(Cl)cc(Cl)c2)c2nc(Sc3cccc(C(=O)O)c3)nc(NC3CC3)c12

- MNEC [1]: 0.5 µg/mL
SMILES: Cc1nn2c(N)nc(Sc3cccc(C(=O)O)c3)nc2c1C#N
